Reference: ChEMBL document CHEMBL5390313, “Highly Potent Peptide Therapeutics To Prevent Protein Aggregation in Huntington's Disease” (ACS Med Chem Lett, 2023)
Calls of active or inactive are those of the source. The calls are words filed in the database; no cut-off is given here.

Experiments:
[1] = system: Huntingtin (Homo sapiens), P42858 [UNDEFINED MUTATION]; experiment: (§1) Inhibition of TEV protease-induced 6His-GST tagged huntingtin polyQ 103 mutant (unknown origin) aggregation expressed in Escherichia coli BL21(DE3) assessed as relative fluorescence unit at 1:1 molar ratio incubated for 16 hrs by ThT fluorescence based spectrophotometer analysis (reference value: 1235 a.u.)
Summary of the method: (§2)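 Aggregation started by TEV protease addition, with ThT readings beginning right after cleavage. Peptide added equimolar (1:1) to each Htt protein. Fluorescence was followed at 37 °C for at least 16 h, with excitation at 438 nm and emission at 495 nm. The end-point value at 16 h is averaged over triplicates.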

[2] = system: Huntingtin (Homo sapiens), P42858 [UNDEFINED MUTATION]; experiment: as §1, with “46” for “103”, “692” for “1235”; summary of the method: as §2
[3] = system: Huntingtin (Homo sapiens), P42858 [UNDEFINED MUTATION]; experiment: as §1, with “tagged wildtype” for “tagged”, “25” for “103 mutant”, “666” for “1235”; summary of the method: as §2
[4] = system: Huntingtin (Homo sapiens), P42858 [UNDEFINED MUTATION]; experiment: Inhibition of TEV protease-induced 6His-GST tagged huntingtin polyQ 103 mutant (unknown origin) aggregation assessed as reduction of spherical oligomers at 10 uM measured immediately by AFM imaging analysis
Summary of the method: (§3)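 AFM imaging of Htt aggregates after TEV cleavage. Fibrils were allowed to grow for 2 h, then peptide or nothing (control) was added, defining t = 0 h. Images were taken over 0–24 h and scored for spherical oligomers, individual fibrils, branching and aggregate clusters.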

[5] = system: Huntingtin (Homo sapiens), P42858 [UNDEFINED MUTATION]; experiment: Inhibition of TEV protease-induced 6His-GST tagged huntingtin polyQ 103 mutant (unknown origin) aggregation assessed as reduction in individual fibrils at 10 uM measured immediately by AFM imaging analysis; summary of the method: as §3
[6] = system: Huntingtin (Homo sapiens), P42858 [UNDEFINED MUTATION]; experiment: Inhibition of TEV protease-induced 6His-GST tagged huntingtin polyQ 46 mutant (unknown origin) aggregation assessed as reduction of spherical oligomers at 10 uM measured immediately by AFM imaging analysis; summary of the method: as §3
[7] = system: Huntingtin (Homo sapiens), P42858 [UNDEFINED MUTATION]; experiment: Inhibition of TEV protease-induced 6His-GST tagged huntingtin polyQ 103 mutant (unknown origin) aggregation assessed as decrease in fibril clustering at 10 uM measured after 24 hrs by AFM imaging analysis; summary of the method: as §3
[8] = system: Huntingtin (Homo sapiens), P42858 [UNDEFINED MUTATION]; experiment: Inhibition of TEV protease-induced 6His-GST tagged huntingtin polyQ 103 mutant (unknown origin) aggregation assessed as decrease in fibril length at 10 uM measured after 2 to 12 hrs by AFM imaging analysis; settings: time 2-12 hrs
[9] = system: Huntingtin (Homo sapiens), P42858 [UNDEFINED MUTATION]; experiment: Inhibition of TEV protease-induced 6His-GST tagged huntingtin polyQ 103 mutant (unknown origin) aggregation assessed as decrease in fibril length at 10 uM incubated for 24 hrs by AFM imaging analysis relative to control; design: scale not given: the % may be the effect or the level left
Summary of the method: (§4)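 AFM imaging of Htt fibrils grown for 2 h after TEV cleavage in TEV cleavage buffer (pH 8.0). Peptide was then added, defining t = 0 h. Fibril length was measured at 0, 4, 8 and 24 h and reported as the mean length of 100 fibrils with standard deviation at each time point.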

[10] = system: Huntingtin (Homo sapiens), P42858 [UNDEFINED MUTATION]; experiment: Inhibition of TEV protease-induced 6His-GST tagged huntingtin polyQ 46 mutant (unknown origin) aggregation assessed as decrease in fibril length at 10 uM incubated for 24 hrs by AFM imaging analysis relative to control; design: scale not given: the % may be the effect or the level left; summary of the method: as §4
[11] = system: Huntingtin (Homo sapiens), P42858 [UNDEFINED MUTATION]; experiment: Inhibition of TEV protease-induced 6His-GST tagged wildtype huntingtin polyQ 25 (unknown origin) aggregation assessed as decrease in fibril length at 10 uM incubated for 24 hrs by AFM imaging analysis relative to control; design: scale not given: the % may be the effect or the level left; summary of the method: as §4
[12] = system: Huntingtin (Homo sapiens), P42858 [UNDEFINED MUTATION]; experiment: Inhibition of TEV protease-induced 6His-GST tagged huntingtin polyQ 103 mutant (unknown origin) aggregation assessed as decrease in fibril branching at 10 uM measured after 4 to 24 hrs by AFM imaging analysis; settings: time 4-24 hrs; summary of the method: as §3
[13] = system: Huntingtin (Homo sapiens), P42858 [UNDEFINED MUTATION]; experiment: Inhibition of TEV protease-induced 6His-GST tagged huntingtin polyQ 103 mutant (unknown origin) aggregation assessed as isolated fibrils at 10 uM measured after 4 to 8 hrs by AFM imaging analysis; settings: time 4-8 hrs
[14] = system: Huntingtin (Homo sapiens), P42858 [UNDEFINED MUTATION]; experiment: Inhibition of TEV protease-induced 6His-GST tagged huntingtin polyQ 46 mutant (unknown origin) aggregation assessed as decrease in fibril length at 10 uM measured after 2 to 12 hrs by AFM imaging analysis; settings: time 2-12 hrs
[15] = system: Huntingtin (Homo sapiens), P42858 [UNDEFINED MUTATION]; experiment: Inhibition of TEV protease-induced 6His-GST tagged huntingtin polyQ 46 mutant (unknown origin) aggregation assessed as decrease in individual fibers at 10 uM measured after 2 to 24 hrs by AFM imaging analysis; settings: time 2-24 hrs; summary of the method: as §3
[16] = system: Huntingtin (Homo sapiens), P42858 [UNDEFINED MUTATION]; experiment: Inhibition of TEV protease-induced 6His-GST tagged huntingtin polyQ 103 mutant (unknown origin) aggregation assessed as decrease in individual fibers at 10 uM measured after 2 to 24 hrs by AFM imaging analysis; settings: time 2-24 hrs; summary of the method: as §3
[17] = system: Huntingtin (Homo sapiens), P42858 [UNDEFINED MUTATION]; experiment: Inhibition of TEV protease-induced 6His-GST tagged wildtype huntingtin polyQ 25 (unknown origin) aggregation assessed as decrease in individual fibers at 10 uM measured after 2 to 24 hrs by AFM imaging analysis; settings: time 2-24 hrs; summary of the method: as §3
[18] = system: Huntingtin (Homo sapiens), P42858 [UNDEFINED MUTATION]; experiment: Inhibition of TEV protease-induced 6His-GST tagged wildtype huntingtin polyQ 25 (unknown origin) aggregation assessed as reduction of spherical oligomers at 10 uM measured immediately by AFM imaging analysis

Chain of Huntingtin (Homo sapiens), P42858 [UNDEFINED MUTATION] (P42858 whole entry, looked up, change not shown): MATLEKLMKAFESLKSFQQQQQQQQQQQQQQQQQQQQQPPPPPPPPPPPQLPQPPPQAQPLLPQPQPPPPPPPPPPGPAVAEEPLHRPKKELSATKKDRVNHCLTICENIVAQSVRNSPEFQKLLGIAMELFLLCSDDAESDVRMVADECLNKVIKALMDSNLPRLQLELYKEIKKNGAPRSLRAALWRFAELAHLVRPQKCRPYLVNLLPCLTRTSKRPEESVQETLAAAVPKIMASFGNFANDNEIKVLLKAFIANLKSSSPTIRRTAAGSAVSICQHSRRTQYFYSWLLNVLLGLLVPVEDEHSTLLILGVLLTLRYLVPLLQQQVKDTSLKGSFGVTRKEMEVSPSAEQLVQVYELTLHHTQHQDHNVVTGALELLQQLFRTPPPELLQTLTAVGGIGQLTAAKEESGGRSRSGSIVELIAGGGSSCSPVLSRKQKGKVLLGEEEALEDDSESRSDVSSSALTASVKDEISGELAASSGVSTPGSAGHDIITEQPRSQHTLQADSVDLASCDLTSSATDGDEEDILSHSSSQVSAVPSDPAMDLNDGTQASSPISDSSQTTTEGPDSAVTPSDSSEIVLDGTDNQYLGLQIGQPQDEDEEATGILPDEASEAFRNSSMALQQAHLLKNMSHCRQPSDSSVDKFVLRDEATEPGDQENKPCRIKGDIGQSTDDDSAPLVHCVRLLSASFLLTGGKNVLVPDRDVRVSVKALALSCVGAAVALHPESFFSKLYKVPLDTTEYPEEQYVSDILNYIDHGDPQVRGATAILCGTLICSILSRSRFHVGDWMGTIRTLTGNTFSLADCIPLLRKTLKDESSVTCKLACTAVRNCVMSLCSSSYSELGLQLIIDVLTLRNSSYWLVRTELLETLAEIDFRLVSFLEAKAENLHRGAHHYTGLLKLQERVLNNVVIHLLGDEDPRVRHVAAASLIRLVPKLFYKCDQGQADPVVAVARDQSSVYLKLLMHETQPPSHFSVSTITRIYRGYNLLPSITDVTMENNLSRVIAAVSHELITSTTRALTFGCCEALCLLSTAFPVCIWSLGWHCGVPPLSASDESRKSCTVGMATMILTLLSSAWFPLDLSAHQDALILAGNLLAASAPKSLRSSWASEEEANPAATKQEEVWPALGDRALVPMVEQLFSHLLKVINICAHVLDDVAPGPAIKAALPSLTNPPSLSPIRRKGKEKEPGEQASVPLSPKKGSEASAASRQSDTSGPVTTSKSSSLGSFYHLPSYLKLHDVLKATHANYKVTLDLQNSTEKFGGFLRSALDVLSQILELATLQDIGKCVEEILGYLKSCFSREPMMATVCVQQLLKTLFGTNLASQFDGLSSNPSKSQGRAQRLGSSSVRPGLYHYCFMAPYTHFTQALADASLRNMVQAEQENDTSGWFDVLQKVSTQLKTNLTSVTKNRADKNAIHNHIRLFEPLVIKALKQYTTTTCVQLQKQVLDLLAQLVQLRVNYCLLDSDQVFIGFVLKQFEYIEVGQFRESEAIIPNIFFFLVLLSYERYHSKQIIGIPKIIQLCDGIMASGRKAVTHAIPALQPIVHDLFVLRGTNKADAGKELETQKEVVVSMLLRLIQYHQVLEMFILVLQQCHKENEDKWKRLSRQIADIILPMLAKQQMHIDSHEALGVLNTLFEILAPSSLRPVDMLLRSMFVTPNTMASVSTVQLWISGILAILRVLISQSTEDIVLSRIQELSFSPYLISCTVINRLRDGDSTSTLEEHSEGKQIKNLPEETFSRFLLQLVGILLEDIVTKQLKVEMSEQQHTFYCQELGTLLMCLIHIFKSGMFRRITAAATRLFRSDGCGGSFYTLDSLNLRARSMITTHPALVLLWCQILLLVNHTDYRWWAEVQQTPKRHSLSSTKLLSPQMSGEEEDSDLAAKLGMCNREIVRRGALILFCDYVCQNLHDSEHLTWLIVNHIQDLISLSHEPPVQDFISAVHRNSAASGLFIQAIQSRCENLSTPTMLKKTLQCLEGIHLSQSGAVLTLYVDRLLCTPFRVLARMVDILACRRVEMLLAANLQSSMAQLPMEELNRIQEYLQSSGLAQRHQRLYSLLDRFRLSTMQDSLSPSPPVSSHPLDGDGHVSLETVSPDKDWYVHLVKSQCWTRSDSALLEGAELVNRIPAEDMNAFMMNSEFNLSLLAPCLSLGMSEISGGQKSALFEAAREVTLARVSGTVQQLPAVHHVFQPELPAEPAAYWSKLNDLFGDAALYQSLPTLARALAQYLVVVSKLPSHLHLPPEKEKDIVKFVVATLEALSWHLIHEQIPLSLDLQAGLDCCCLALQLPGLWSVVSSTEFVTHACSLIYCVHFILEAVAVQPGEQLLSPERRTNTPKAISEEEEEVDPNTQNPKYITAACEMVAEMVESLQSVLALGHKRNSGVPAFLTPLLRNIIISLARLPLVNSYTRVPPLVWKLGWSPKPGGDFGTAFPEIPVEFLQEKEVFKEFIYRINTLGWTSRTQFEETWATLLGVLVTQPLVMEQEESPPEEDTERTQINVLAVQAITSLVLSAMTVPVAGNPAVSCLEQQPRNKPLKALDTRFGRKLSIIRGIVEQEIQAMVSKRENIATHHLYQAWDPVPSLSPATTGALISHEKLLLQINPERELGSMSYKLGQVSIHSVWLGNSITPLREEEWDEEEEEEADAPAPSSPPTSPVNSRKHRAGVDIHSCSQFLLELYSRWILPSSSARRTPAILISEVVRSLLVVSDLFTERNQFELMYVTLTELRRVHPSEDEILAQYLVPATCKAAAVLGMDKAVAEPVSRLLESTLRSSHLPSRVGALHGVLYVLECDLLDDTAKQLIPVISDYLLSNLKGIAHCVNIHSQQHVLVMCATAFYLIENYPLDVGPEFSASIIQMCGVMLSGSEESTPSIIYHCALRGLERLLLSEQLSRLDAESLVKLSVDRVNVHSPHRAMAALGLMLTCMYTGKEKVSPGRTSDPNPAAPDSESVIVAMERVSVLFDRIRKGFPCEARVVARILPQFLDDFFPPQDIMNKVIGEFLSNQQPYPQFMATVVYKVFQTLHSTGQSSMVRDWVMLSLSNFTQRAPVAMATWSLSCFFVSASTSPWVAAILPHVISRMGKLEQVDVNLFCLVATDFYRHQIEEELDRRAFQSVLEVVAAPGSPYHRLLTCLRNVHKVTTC

## CC(C)C[C@H](NC(=O)CNC(=O)[C@H](CC(C)C)NC(=O)[C@H](CO)NC(=O)[C@H](CC(N)=O)NC(=O)[C@H](C)NC(=O)CNC(=O)[C@H](Cc1c[nH]cn1)NC(=O)[C@@H](N)Cc1c[nH]cn1)C(=O)N[C@H](C(=O)N[C@@H](CCC(N)=O)C(=O)N[C@@H](CO)C(=O)O)C(C)C
[1]
  RFU: 564 a.u.
[2]
  RFU: 357 a.u.
[3]
  RFU: 424 a.u.
[4]
  inhibition: inactive
[5]
  inhibition: inactive
[6]
  inhibition: inactive
[7]
  inhibition: Active
[8]
  inhibition: Active
[9]
  Activity: 36.7%
[10]
  Activity: 24.9%
[11]
  Activity: 42.9%
[12]
  inhibition: Active
[13]
  inhibition: Active
[14]
  inhibition: Active
[15]
  inhibition: Active
[16]
  inhibition: Active
[17]
  inhibition: Active
[18]
  inhibition: inactive

## CSCC[C@H](NC(=O)[C@H](CO)NC(=O)[C@H](Cc1c[nH]cn1)NC(=O)[C@H](CC(C)C)NC(=O)CNC(=O)[C@@H](N)Cc1c[nH]cn1)C(=O)N[C@@H](Cc1c[nH]cn1)C(=O)N[C@@H](CC(N)=O)C(=O)N[C@@H](CCCCN)C(=O)N[C@@H](CC(C)C)C(=O)N[C@@H](CC(C)C)C(=O)N[C@@H](CCC(N)=O)C(=O)N[C@H](C(=O)O)[C@@H](C)O
[1]
  RFU: 433 a.u.
[2]
  RFU: 500 a.u.
[3]
  RFU: 459 a.u.
[4]
  inhibition: inactive
[5]
  inhibition: inactive
[6]
  inhibition: inactive
[7]
  inhibition: Active
[8]
  inhibition: Active
[9]
  Activity: 22.7%
[10]
  Activity: 17.6%
[11]
  Activity: 38.3%
[12]
  inhibition: Active
[13]
  inhibition: Active
[14]
  inhibition: Active
[15]
  inhibition: Active
[16]
  inhibition: Active
[17]
  inhibition: Active
[18]
  inhibition: inactive

## CSCC[C@H](NC(=O)[C@@H](N)Cc1c[nH]c2ccccc12)C(=O)N[C@@H](Cc1ccccc1)C(=O)N1CCC[C@H]1C(=O)N[C@@H](CO)C(=O)N[C@@H](CC(C)C)C(=O)N[C@@H](CCCCN)C(=O)N[C@@H](CC(C)C)C(=O)N[C@@H](CC(C)C)C(=O)N[C@@H](CC(=O)O)C(=O)N[C@@H](Cc1ccc(O)cc1)C(=O)N[C@@H](Cc1c[nH]cn1)C(=O)O
[1]
  RFU: 431 a.u.
[2]
  RFU: 634 a.u.
[3]
  RFU: 552 a.u.
[4]
  inhibition: inactive
[5]
  inhibition: inactive
[6]
  inhibition: inactive
[7]
  inhibition: Active
[8]
  inhibition: Active
[9]
  Activity: 28%
[10]
  Activity: 17.3%
[11]
  Activity: 25.6%
[12]
  inhibition: Active
[13]
  inhibition: Active
[14]
  inhibition: Active
[15]
  inhibition: Active
[16]
  inhibition: Active
[17]
  inhibition: Active
[18]
  inhibition: inactive
